Activity calls are given as the source filed them. The rule behind the calls is not given here.
Columns and labels:
[1] = Selectivity index, ratio of inhibition of DNA dependent DNA polymerase activity of Escherichia coli DNA polymerase 1 Klenow fragment to inhibition of DNA dependent DNA polymerase activity of HIV1 BH10 recombinant reverse transcriptase p66/p51
Outline: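 Ratio of residual Klenow fragment DNA-dependent DNA polymerase activity to residual HIV-1 RT activity. Both enzymes were assayed side by side under identical conditions: activated herring sperm DNA at 20 µg/mL, all four dNTPs, 37 °C, 1% DMSO, compound at 50 µg/mL.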

Escherichia coli = experiment: Inhibition of DNA dependent DNA polymerase activity of Escherichia coli DNA polymerase 1 Klenow fragment assessed as residual enzyme activity at 50 ug/ml relative to control
[2] = test system: Human immunodeficiency virus 1; experiment: Antiviral activity against HIV1 infected in human 721.221 B lymphocytes assessed as inhibition of pseudovirus infection; settings: Human immunodeficiency virus 1, 721.221
[3] = test system: Human immunodeficiency virus 1; experiment: Antiviral activity against HIV1 infected in human 293T cells assessed as inhibition of pseudovirus infection; format: functional, organism-based; settings: Human immunodeficiency virus 1, HEK-293T
[4] = test system: Human immunodeficiency virus type 1 reverse transcriptase (Human immunodeficiency virus 1), Q72547 [L100I,K103N]; experiment: Inhibition of DNA dependent DNA polymerase activity of HIV1 reverse transcriptase L100I/K103N mutant expressed in Escherichia coli DH5alpha
Outline: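 DDDP assay on activated herring sperm DNA (20 µg/mL final) with all four dNTPs, at 37 °C with 1% DMSO. Inhibitor in DMSO is premixed into the buffer before RT is added. Read-out is dNTP incorporation. Dose-response is fitted to a four-parameter logistic for IC50. Values are means of three independent experiments.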

[5] = biological target: Human immunodeficiency virus type 1 reverse transcriptase (Human immunodeficiency virus 1) (UniProt Q72547); experiment: Inhibition of HIV1 BH10 recombinant reverse transcriptase p66/p51 RNase H activity assessed as residual enzyme activity
Outline: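 FRET RNase H assay: RT at 6 nM with 1 mM DTT, incubated with a fluorescein-RNA/DNA-dabcyl hybrid substrate ± inhibitor for 30 min at 37 °C. Hydrolysis is read as emitted fluorescence, in triplicate. Residual activity is relative to the inhibitor-free control.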

[6] = test system: Human immunodeficiency virus 2; experiment: Inhibition of DNA dependent DNA polymerase activity of HIV2 recombinant reverse transcriptase at 140 uM
[7] = test system: Human immunodeficiency virus 1; experiment: Antiviral activity against HIV1 infected in human 293T cells; format: functional, organism-based; settings: Human immunodeficiency virus 1, HEK-293T
[8] = test system: Human immunodeficiency virus 1; experiment: Antiviral activity against HIV1 infected in human CEM cells; format: functional, organism-based; settings: Human immunodeficiency virus 1, CCRF-CEM
[9] = test system: Human immunodeficiency virus 1; experiment: Antiviral activity against HIV1 infected in 8186 T cells; format: functional, organism-based; settings: Human immunodeficiency virus 1, T-cell
[10] = biological target: T1, Human immunodeficiency virus type 1 reverse transcriptase (Human immunodeficiency virus 1, UniProt Q72547); experiment: Inhibition of RNA dependent DNA polymerase activity of HIV1 BH10 recombinant reverse transcriptase p66/p51 assessed as residual enzyme activity at 616 nM using dTTP substrate by steady state kinetic assay
[11] = test system: Human immunodeficiency virus 2; experiment: Inhibition of RNA dependent DNA polymerase activity of HIV2 recombinant reverse transcriptase at 140 uM
[12] = biological target: T1, Human immunodeficiency virus type 1 reverse transcriptase; experiment: Inhibition of RNA dependent DNA polymerase activity of HIV1 BH10 recombinant reverse transcriptase p66/p51 assessed as residual enzyme activity
Outline: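 Recombinant RT RNA-dependent DNA polymerase activity measured as [3H]dTTP incorporation into poly(rA)n·oligo(dT)12-18 at 37 °C in 1% DMSO. Inhibitor was mixed into buffer before RT was added. Compound present at 50 µg/mL final.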

[13] = biological target: T1, Human immunodeficiency virus type 1 reverse transcriptase; experiment: Inhibition of DNA dependent DNA polymerase activity of HIV1 BH10 recombinant reverse transcriptase p66/p51 assessed as residual enzyme activity
Outline: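 Recombinant RT DNA-dependent DNA polymerase assay at 37 °C in 1% DMSO, with the inhibitor premixed into buffer before RT was added. Template was activated herring sperm DNA, 20 µg/mL final, with all four dNTPs. Compound present at 50 µg/mL final.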

[14] = Cytotoxicity against human 721.221 cells after 72 hrs by XTT assay; format: cell-based
Outline: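 721.221 B lymphocytes incubated 72 h at 37 °C with a range of inhibitor concentrations, each concentration in triplicate. Viability read by XTT absorbance at 450 nm, with 620 nm reference. CC50 is the concentration reducing viability by 50% versus the inhibitor-free control.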

[15] = biological target: Human immunodeficiency virus type 1 reverse transcriptase (Human immunodeficiency virus 1) (UniProt Q72547); experiment: Inhibition of RNA dependent DNA polymerase activity of HIV1 BH10 recombinant reverse transcriptase p66/p51 assessed as residual enzyme activity at 616 nM using variable enzyme levels by steady state kinetic assay relative to control
[16] = biological target: Human immunodeficiency virus type 1 reverse transcriptase (Human immunodeficiency virus 1, UniProt Q72547, Y181C); experiment: Inhibition of RNA dependent DNA polymerase activity of HIV1 reverse transcriptase Y181C mutant expressed in Escherichia coli BL21
[17] = Selectivity index, ratio of CC50 for human 721.221 cells to IC50 for HIV1 pseudovirus infection; format: functional
Outline: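 CC50 in 721.221 cells from a 72 h XTT viability assay, divided by IC50 against infection by VSV-G-pseudotyped HIV-1 GFP reporter virus. For the infection assay, cells were infected with 5.6 µg/mL Polybrene and 1% DMSO in RPMI, then fixed at 48–72 h and analysed by flow cytometry. IC50 came from a four-parameter logistic fit.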

[18] = biological target: T1, Human immunodeficiency virus type 1 reverse transcriptase; experiment: Inhibition of RNA dependent DNA polymerase activity of HIV1 BH10 recombinant reverse transcriptase p66/p51 assessed as residual enzyme activity at 616 nM using rA.dT substrate by steady state kinetic assay

SMILES | Ratio [1] | Activity (Escherichia coli) | IC50 [2] | also measured
CCCOCCCNC(=S)Nc1cc(F)ccc1F | 0.6 | 47.5% | – | –
C[C@H](NC(=S)Nc1ccc(Cl)cc1)c1ccccc1 | – | – | 4000 nM | –
CCCOCCCNC(=S)Nc1cc(C)c(C)cc1C | 2.9 | 64.4% | – | –
CCCOCCCNC(=S)Nc1cccc(OC)c1 | 3.2 | 98.7% | – | –
CCCOCCCNC(=S)Nc1ccc(C(C)(C)C)cc1 | 0.4 | 13.8% | – | –
CCCOCCCNC(=S)Nc1ccc(Cl)c(C(F)(F)F)c1 | 0.5 | 2.2% | – | –
CCCOCCCNC(=S)Nc1ccc(Br)c(C)c1 | 0.6 | 14.4% | – | –
CCCOCCCNC(=S)Nc1cccc(C#N)c1 | 1.1 | 75.2% | – | –
CCCOCCCNC(=S)Nc1cc(Cl)ccc1OC | 3.2 | 50.8% | 320 nM | –
CCCOCCCNC(=S)Nc1ccc(Br)c(Cl)c1 | 0.2 | 1% | – | –
S=C(NCc1ccco1)N1CCO[C@H](COc2cncc(Cl)c2)C1 | – | – | > 20000 nM | –
CCCOCCCNC(=S)Nc1ccc(F)cc1Br | 1.2 | 47.6% | – | –
CCCOCCCNC(=S)Nc1ccc(N(C)C)cc1 | 0.2 | 11.1% | – | –
CC(C)(C)CNC(=O)Nc1cc(C(F)(F)F)cc(C(F)(F)F)c1 | – | – | > 20000 nM | –
Cc1ccnc2c1NC(=O)c1cccnc1N2C1CC1 [NEVIRAPINE] | – | 47.5% | – | IC50 [3]: 14 nM; Activity [4]: Active; Activity [5]: inactive; Activity [6]: inactive; IC50 [7]: 50 nM; IC50 [8]: 24 nM; IC50 [9]: 40 nM
CCCOCCCNC(=S)Nc1cc(OC)ccc1OC | – | – | 3000 nM | –
C=CCOc1nc(OCC=C)nc(OC[C@@H]2CN(C(=S)NCc3ccco3)CCO2)n1 | – | – | > 20000 nM | –
CCCOCCCNC(=S)Nc1cc(OC)c(Cl)cc1OC | 7.4 | 62.2% | 170 nM | Ki [10]: 1100 nM; inhibition [11]: 50%; IC50 [12]: 510 nM; IC50 [13]: 940 nM; CC50 at 72 h [14]: 58000 nM; Activity [4]: Active; Activity [5]: inactive; Activity [15]: 59%; IC50 [16]: 70000 nM; Ratio CC50/IC50 [17]: 345; Ki [18]: 1800 nM
COc1ccccc1NC(=S)NCc1ccco1 | – | – | > 20000 nM | –
CCCOCCCNC(=S)Nc1cc(C)ccc1OC | 4.3 | 71.7% | 890 nM | –
CCCCc1ccc(NC(=S)NCCCOCCC)cc1 | 2.4 | 74.2% | – | –

SMILES | Ratio [1] | Activity (Escherichia coli) | IC50 [2] | also measured
CCCOCCCNC(=S)Nc1ccc(Br)cc1 | 1.7 | 48.4% | – | –
Cc1ccc(NC(=S)N2CCc3c([nH]c4ccccc34)C2)c(Cl)c1 | – | – | > 20000 nM | –
CCCOCCCNC(=S)Nc1cc(C)ccc1Cl | 4.4 | 76.5% | 670 nM | –
COc1cccc(CCNC(=S)Nc2ccc(Br)c(C)c2)c1OC | – | – | 7700 nM | –
S=C(NCc1ccco1)NC1CCCCC1 | – | – | > 20000 nM | –
CCCOCCCNC(=S)Nc1ccc(Cl)cc1C | – | 47.5% | 2600 nM | –
S=C(NCc1ccco1)Nc1ccc(Cl)cc1 | – | – | > 20000 nM | –
COc1ccc(CCn2cc(NC(=O)CCc3ccoc3)cn2)cc1OC | – | – | > 20000 nM | –
CCCOCCCNC(=S)Nc1ccccc1OCC | 5.4 | 87.1% | 430 nM | –
CCCCc1ccc(NC(=S)NCCCOCCC)c(C)c1 | 0.2 | 4.5% | – | –
CCCOCCCNC(=S)Nc1cccc(C(=O)OCC)c1 | 1.2 | 56.6% | – | –
CCOC(=O)CCCNC(=S)Nc1ccc(Cl)c(C(F)(F)F)c1 | – | – | 1600 nM | –
Cc1cc(NC(=S)NCCC2=CCCCC2)ccc1Br | – | – | 230 nM | –
CCCOCCCNC(=S)Nc1ccccc1Cl | 1.2 | 59.3% | – | –
CCCOCCCNC(=S)Nc1cccc(Cl)c1C | 0.4 | 10.8% | – | –
CCCOCCCNC(=S)Nc1ccc(C(=O)OC)cc1 | 0.2 | 2.6% | – | –
CCOC(=O)CCN(Cc1ccco1)C(=S)Nc1cccc(OC)c1 | – | – | > 20000 nM | –
CCCOCCCNC(=S)Nc1ccc(Cl)cc1Cl | 0.2 | 13.2% | – | –
Cc1ccc(CCN2C(=O)CS[C@@H]2c2ccc(C)o2)cc1 | – | – | > 20000 nM | –
O=S(=O)(Nc1n[nH]cc1Br)c1cccc2nsnc12 | – | – | 370 nM | inhibition [11]: 50%; IC50 [12]: 2800 nM; IC50 [13]: 3300 nM; Activity [4]: Active; Activity [5]: inactive; IC50 [16]: 20000 nM; Ratio CC50/IC50 [17]: >446
